Data reported in ChEMBL document CHEMBL1128275, “Amino-substituted 2-[2'-(dimethylamino)ethyl]-1,2-dihydro-3H- dibenz[de,h]isoquinoline-1,3-diones. Synthesis, antitumor activity, and quantitative structure--activity relationship” (J Med Chem, 1995).

Columns and labels:
[1] = Cardiotoxicity was measured by using Neonatal rat heart myocyte assay; format: toxicity, tissue-based
Summary of the method: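 Neonatal rat heart myocytes in culture, 1 h drug exposure; cytotoxicity taken as the concentration lowering the ATP/protein ratio to 0.5, reported as IC50.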

L1210 [2] = assay: Anti-tumor activity against murine L1210 sensitive cell line by using MTT assay; format: functional, cell-based; conditions: Mus musculus
L1210 [3] = assay: Antitumor activity against murine L1210 resistant cell line by using MTT assay; format: functional, cell-based; conditions: Mus musculus
[4] = Toxicity ratio of quotient of the IC50 in myocytes divided by the average IC50 for three tumor cell lines; format: cell-based; conditions: myocytes and three tumor cell lines; read-out: Toxicity ratio
Summary of the method: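 Calculated ratio: myocyte IC50 (neonatal rat heart cells, 1 h exposure, ATP/protein end point) divided by the mean IC50 across A375 melanoma, OVCAR-3 ovarian and sensitive L1210 leukemia cells under continuous exposure.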

OVCAR-3 = assay: Anti-tumor activity against human OVCAR-3 ovarian cancer cell lines by using MTT assay; format: functional, cell-based
Summary of the method: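 Human tumor lines (A375 melanoma; OVCAR-3 ovarian carcinoma resistant to standard drugs) under continuous exposure, read by sulforhodamine B or MTT. Drugs from DMSO stocks diluted in PBS pH 7.4, 10^1–10^-5 μg/mL half-log, DMSO ≤0.1%, 37 °C, 5% CO2. MTT: 6 days then 4 h dye, A570. SRB: 8 days, TCA fixation, 0.4% SRB stain, OD 564 nm. Six wells per concentration; IC50 averaged.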

WiDr [5] = assay: Activity against sensitive cell line of WiDr human colon tumor; format: functional, cell-based
Summary of the method: (§1)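 WiDr colon cells, sensitive line and a subline selected for resistance to mitoxantrone; MTT assay with continuous drug exposure. Compounds as hydrochlorides, dissolved in DMSO then serially diluted in PBS pH 7.4, 10^1–10^-5 μg/mL in half-log steps, DMSO ≤0.1% final.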

Mus musculus [6] = assay: The percent increase in life span of compound was measured against P388 Leukemia cells in mice at a dose of 5 mg/kg on days 1,5 and 9; format: functional
Mus musculus [7] = assay: The percent increase in life span of compound was measured against P388 Leukemia in mice at a dose of 15 mg/kg on days 1,5 and 9; format: functional
Summary of the method: (§2)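 Standard NCI protocol: 10^6 freshly harvested P388 cells injected ip into 10 adult male DBA/2J mice on day 0; compound given ip on days 1, 5 and 9; control group of 10 mice given tumor cells and saline on the same days. %ILS = 100 × (treated − control lifespan)/control lifespan, using group median lifespans.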

WiDr [8] = assay: Activity against resistant cell line of WiDr human colon tumor; format: functional, cell-based; summary of the method: as §1
Mus musculus [9] = assay: The percent increase in life span of compound was measured against P388 Leukemia in mice at a dose of 10 mg/kg on days 1,5 and 9; format: functional; summary of the method: as §2
Mus musculus [10] = assay: The percent increase in life span of compound was measured against P388 Leukemia cells in mice at a dose of 10 mg/kg on days 1,5 and 9; format: functional; summary of the method: as §2
Mus musculus [11] = assay: The percent increase in life span of compound was measured against P388 Leukemia cells in mice at a dose of 4.5 mg/kg on days 1,5 and 9; format: functional; summary of the method: as §2
Mus musculus [12] = assay: The percent increase in life span of compound was measured against P388 Leukemia in mice at a dose of 8 mg/kg on days 1,5 and 9; format: functional; summary of the method: as §2
Mus musculus [13] = assay: The percent increase in life span of compound was measured against P388 Leukemia cells in mice at a dose of 4 mg/kg on days 1,5 and 9; format: functional; summary of the method: as §2
Mus musculus [14] = assay: The percent increase in life span of compound was measured against P388 Leukemia cells in mice at a dose of 1.6 mg/kg on days 1,5 and 9; format: functional; summary of the method: as §2

SMILES	IC50 (L1210 [2]) [nM]	IC50 (L1210 [3]) [nM]	IC50 (OVCAR-3) [nM]	Cardiotoxicity [1] [µM]	selectivity ratio [4]	IC50 (WiDr [5]) [nM]	ILS at 5 mg/kg (Mus musculus [6]) [%]	ILS at 15 mg/kg (Mus musculus [7]) [%]	IC50 (WiDr [8]) [nM]	ILS at 10 mg/kg (Mus musculus [9]) [%]	ILS at 10 mg/kg (Mus musculus [10]) [%]	ILS at 4.5 mg/kg (Mus musculus [11]) [%]	ILS at 8 mg/kg (Mus musculus [12]) [%]	ILS at 4 mg/kg (Mus musculus [13]) [%]	ILS at 1.6 mg/kg (Mus musculus [14]) [%]
CN(C)CCN1C(=O)c2c(NC(=O)C(C)(C)C)ccc3cc4ccccc4c(c23)C1=O	862	172	493	> 24.63	> 25	–	–	–	–	–	–	–	–	–	–
CC(=O)Nc1ccc2cc3ccccc3c3c2c1C(=O)N(CCN(C)C)C3=O	608	560	608	> 24.331	> 33	–	–	–	–	–	–	–	–	–	–
CN(C)CCN1C(=O)c2cccc3cc4ccccc4c(c23)C1=O [AZONAFIDE]	–	–	–	1.983	44	10	25	79	15	63	–	–	–	–	–
CN(C)CCN1C(=O)c2cccc3cc(N)cc(c23)C1=O [AMONAFIDE]	–	–	–	48.4	30	–	–	88	–	–	45	–	–	–	–
COc1cccc2c1C(=O)c1c(O)c3c(c(O)c1C2=O)C[C@@](O)(C(=O)CO)C[C@@H]3O[C@H]1C[C@H](N)[C@H](O)[C@H](C)O1 [DOXORUBICIN]	35	3880	35	11.064	181	–	–	–	–	–	–	113	–	–	–
CN(C)CCN1C(=O)c2cccc3cc4ccc(N)cc4c(c23)C1=O	2.5	2.7	20	0.943	34	5.5	–	–	18	109	–	–	73	27	–
O=C1c2c(O)ccc(O)c2C(=O)c2c(NCCNCCO)ccc(NCCNCCO)c21 [MITOXANTRONE]	5	39	5.8	7.737	387	10	–	–	1400	–	–	–	–	–	200
CN(C)CCN1C(=O)c2cccc3cc4cccc(N)c4c(c23)C1=O	678	678	1760	27.1	24	–	–	–	–	–	–	–	–	–	–
CN(C)CCN1C(=O)c2cccc3cc4c(N)cccc4c(c23)C1=O	6780	6780	9480	> 81.3	> 6.7	–	–	–	–	–	–	–	–	–	–
CC(=O)Nc1c2ccccc2c2c3c(cccc13)C(=O)N(CCN(C)C)C2=O	487	487	730	> 24.331	> 37	–	–	–	–	–	–	–	–	–	–

Continued by falling IC50 (L1210 [2]), values first:

IC50 (L1210 [2]) [nM]	IC50 (L1210 [3]) [nM]	IC50 (OVCAR-3) [nM]	SMILES	Cardiotoxicity [1] [µM]	selectivity ratio [4]	IC50 (WiDr [5]) [nM]	ILS at 5 mg/kg (Mus musculus [6]) [%]	ILS at 15 mg/kg (Mus musculus [7]) [%]	IC50 (WiDr [8]) [nM]	ILS at 10 mg/kg (Mus musculus [9]) [%]	ILS at 10 mg/kg (Mus musculus [10]) [%]	ILS at 4.5 mg/kg (Mus musculus [11]) [%]	ILS at 8 mg/kg (Mus musculus [12]) [%]	ILS at 4 mg/kg (Mus musculus [13]) [%]	ILS at 1.6 mg/kg (Mus musculus [14]) [%]
243	2430	2430	CC(=O)Nc1cccc2cc3cccc4c3c(c12)C(=O)N(CCN(C)C)C4=O	> 22.5	> 13.2	–	–	–	–	–	–	–	–	–	–
200	200	150	CN(C)CCN1C(=O)c2cccc3cc4ccc(NC(=O)C(C)(C)C)cc4c(c23)C1=O	11.025	55	–	–	–	–	–	–	–	–	–	–
114	170	13	CC(=O)Nc1ccc2c3c4c(cccc4cc2c1)C(=O)N(CCN(C)C)C3=O	0.487	7.7	–	–	–	–	–	–	–	–	–	–
50	20	50	CN(C)CCN1C(=O)c2cccc3cc4c([N+](=O)[O-])cccc4c(c23)C1=O	0.65	14	–	–	–	–	–	–	–	–	–	–
49	219	49	CC(=O)Nc1ccc2cc3cccc4c3c(c2c1)C(=O)N(CCN(C)C)C4=O	7.786	120	9	–	–	50	–	–	–	–	–	–
44	15	33	CN(C)CCN1C(=O)c2cc(NC(=O)C(C)(C)C)cc3cc4ccccc4c(c23)C1=O	0.662	9.5	–	–	–	–	–	–	–	–	–	–
23	50	226	CN(C)CCN1C(=O)c2cccc3cc4cccc([N+](=O)[O-])c4c(c23)C1=O	8.647	80	–	–	–	–	–	–	–	–	–	–
19	73	61	CC(=O)Nc1cc2c3c(c4ccccc4cc3c1)C(=O)N(CCN(C)C)C2=O	0.177	3.5	–	–	–	–	–	–	–	–	–	–
6.2	15	20	CN(C)CCN1C(=O)c2cc(N)cc3cc4ccccc4c(c23)C1=O	1.724	101	–	–	–	–	–	–	–	–	–	–
5.4	27	68	CN(C)CCN1C(=O)c2ccc(N)c3cc4ccccc4c(c23)C1=O	1.486	20	–	–	–	–	–	–	–	–	–	–
5.4	7.9	12	CN(C)CCN1C(=O)c2c(N)ccc3cc4ccccc4c(c23)C1=O	0.434	48	–	–	–	–	–	–	–	–	–	–
2.7	16	14	CN(C)CCN1C(=O)c2cccc3cc4cc(N)ccc4c(c23)C1=O	0.813	39	–	–	–	–	–	–	–	–	–	–
